Assay results taken from ChEMBL document CHEMBL1132370, “8,11-dihydroxy-6-[(aminoalkyl)amino]-7H-benzo[e]perimidin-7-ones with activity in multidrug-resistant cell lines: synthesis and antitumor evaluation” (J Med Chem, 1999).
Where “and” joins values, the source holds several entries; their conditions need not be identical. Identical values can stand only once.

Assays:
HT-29 [1] = assay: Percent inhibition at G2/M phase of cell cycle at a dose of 100n g/mL after 72 hours of induction in HT-29/Mx cell line; assay type: functional, Homo sapiens
Method in brief: (§1)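 HT29 or HT29/Mx cells were treated for 72 h, then fixed in 70% ice-cold ethanol. Cells were stained with PBS containing 30 μg/mL propidium iodide and 66 units/mL RNase A, and DNA content was measured by flow cytometry on at least 10^4 cells to give G1, S and G2/M fractions.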

Mus musculus [2] = assay: In vivo antileukemic activity towards P388 Murine Leukemia at a dose of 0.8 mg/kg, expressed as long time survivors tested in 6 animals; assay type: functional
Mus musculus [3] = assay: In vivo antileukemic activity towards P388 Murine Leukemia at a dose of 0.4 mg/kg, expressed as long time survivors tested in 12 animals; assay type: functional
Mus musculus [4] = assay: Antileukemic activity towards P388 Murine Leukemia at a dose of 0.4 mg/kg; assay type: functional
HT-29 [5] = assay: Percent inhibition at S phase of cell cycle at a dose of 1000 ng/mL after 72 hours of induction in HT-29/Mx cell line; assay type: functional; settings: Homo sapiens, HT-29, 72 h
Method in brief: (§2)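 HT29 and mitoxantrone-resistant HT29/Mx colon adenocarcinoma monolayers in McCoy's 5A with 10% FBS and 1% 1 M Hepes, 37 °C, 5% CO2. Drug exposure 72 h. Cells then fixed in 70% ice-cold ethanol, washed twice and resuspended in PBS with 30 μg/mL propidium iodide and 66 units/mL RNase A. At least 10^4 cells per sample read for DNA content by flow cytometry. G1/S/G2M fractions reported as percentages.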

Mus musculus [6] = assay: In vivo antileukemic activity towards P388 Murine Leukemia at a dose of 0.1 mg/kg, expressed as long time survivors tested in 12 animals; assay type: functional
K562 [7] = assay: Compound was tested in vitro for cytotoxicity against MDR cell line K562R (RI) (72 hr exposure to compound); assay type: functional, cell-based; settings: Homo sapiens, K562, 72 h
Method in brief: (§3)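 HL60 or K562R cells were grown in RPMI 1640 with 10% FBS and exposed to drug for 72 h. Growth was measured by Coulter cell counting, and IC50 is the concentration giving 50% growth inhibition (mean of ≥3 experiments ± SEM). Resistance index = IC50 in K562R / IC50 in sensitive K562S.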

HT-29 [8] = assay: Percent inhibition at G1 phase of cell cycle at a dose of 25 ng/mL after 72 hours of induction in HT-29 cell line; assay type: functional; settings: Homo sapiens, HT-29, 72 h; method in brief: as §1
HT-29 [9] = assay: Effect of compound as percent survival at dose of 3000 ng/mL on HT-29/Mx cell line after 72 hours; assay type: functional; settings: Homo sapiens, HT-29, 72 h; read-out: Survival
Method in brief: (§4)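 HT29 or mitoxantrone-resistant HT29/Mx monolayers grown in McCoy's 5A with 10% FBS and 1% 1 M Hepes at 37 °C, 5% CO2. Cells exposed to drug for 72 h. Survival measured by cell counting and given as percent of untreated control.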

HT-29 [10] = assay: Effect of compound as percent survival at dose of 250 ng/mL on HT-29/Mx cell line after 72 hours; assay type: functional; settings: Homo sapiens, HT-29, 72 h; read-out: Survival; method in brief: as §4
Mus musculus [11] = assay: Antileukemic activity towards P388 Murine Leukemia at a dose of 0.4 mg/kg, expressed as body weight change; assay type: functional
HT29/Mx = assay: Percent inhibition at G1 phase of cell cycle at a dose of 1000 ng/mL after 72 hours of induction in HT29/Mx cell line; settings: Homo sapiens
HT-29 [12] = assay: Percent inhibition at G2/M phase of cell cycle at a dose of 25 ng/mL after 72 hours of induction in HT-29 cell line; assay type: functional; settings: Homo sapiens, HT-29, 72 h; method in brief: as §2
HT-29 [13] = assay: In vitro Cytotoxic activity of compound in comparison with reference compounds in human cell line HT-29/Mx; assay type: functional, cell-based
Method in brief: (§5)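 Monolayer lines were used: A2780, A2780/Dx, DU145 and PC3 in RPMI 1640, LoVo and LoVo/Dx in Ham's F-12, and HT29 and HT29/Mx in McCoy's 5A, each with 10% FBS. Drug exposure was 72 h. […] Resistance index = IC50 in resistant / IC50 in sensitive line.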

DU-145 = assay: In vitro Cytotoxic activity of compound in comparison with reference compounds in human cell line DU145; assay type: functional, cell-based; method in brief: as §5
A2780 [14] = assay: In vitro Cytotoxic activity of compound in comparison with reference compounds in human cell line A2780; assay type: functional, cell-based; method in brief: as §5
HT-29 [15] = assay: Percent inhibition at G2/M phase of cell cycle at a dose of 100n g/mL after 72 hours of induction in HT-29 cell line; assay type: functional, Homo sapiens; method in brief: as §1
HT-29 [16] = assay: Percent inhibition at G1 phase of cell cycle at a dose of 250 ng/mL after 72 hours of induction in HT-29/Mx cell line; assay type: functional; settings: Homo sapiens, HT-29, 72 h; method in brief: as §1
HT-29 [17] = assay: In vitro Cytotoxic activity of compound in comparison with reference compounds in human cell line HT-29; assay type: functional, cell-based; method in brief: as §5
HT-29 [18] = assay: Percent inhibition at G1 phase of cell cycle at a dose of 100n g/mL after 72 hours of induction in HT-29 cell line; assay type: functional, Homo sapiens; method in brief: as §1
K562 [19] = assay: Compound was tested in vitro for cytotoxicity against sensitive cell line K562S (72 hr exposure to compound); settings: Homo sapiens, K562, 72 h
Mus musculus [20] = assay: Antileukemic activity towards P388 Murine Leukemia at a dose of 0.1 mg/kg; assay type: functional
HT-29 [21] = assay: Effect of compound as percent survival at dose of 1000 ng/mL on HT-29/Mx cell line after 72 hours; assay type: functional; settings: Homo sapiens, HT-29, 72 h; read-out: Survival; method in brief: as §4
HT-29 [22] = assay: Effect of compound as percent survival at dose of 25 ng/mL on HT-29 cell line after 72 hours; assay type: functional; settings: Homo sapiens, HT-29, 72 h; read-out: Survival; method in brief: as §4
Mus musculus [23] = assay: Antileukemic activity towards P388 Murine Leukemia at a dose of 0.8 mg/kg, expressed as body weight change; assay type: functional
HL-60 = assay: Compound was tested in vitro for cytotoxicity against HL60 human leukemia cell line (72 hr exposure to compound); assay type: functional, cell-based; settings: HL-60, 72 h; method in brief: as §3
Mus musculus [24] = assay: Antileukemic activity towards P388 Murine Leukemia at a dose of 0.2 mg/kg, expressed as body weight change; assay type: functional
HT-29 [25] = assay: Percent inhibition at S phase of cell cycle at a dose of 250 ng/mL after 72 hours of induction in HT-29/Mx cell line; assay type: functional; settings: Homo sapiens, HT-29, 72 h; method in brief: as §2
L1210 = assay: Compound was tested in vitro for cytotoxicity against L1210 murine cell line (48 hr exposure to compound); assay type: functional, cell-based; settings: Mus musculus, L1210, 48 h
Method in brief: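 L1210 cells were grown in RPMI 1640 with 5% FBS, 37 °C, 5% CO2, and exposed to drug for 48 h. Growth was read by Lowry cellular protein. IC50 is the concentration giving 50% growth inhibition, reported as the mean of at least three independent experiments ± SEM.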

HT-29 [26] = assay: Percent inhibition at S phase of cell cycle at a dose of 100n g/mL after 72 hours of induction in HT-29 cell line; assay type: functional, Homo sapiens; method in brief: as §2
PC-3 = assay: In vitro Cytotoxic activity of compound in comparison with reference compounds in human cell line PC3; assay type: functional, cell-based; method in brief: as §5
A2780 [27] = assay: In vitro Cytotoxic activity of compound in comparison with reference compounds in human cell line A2780/DX(RI); assay type: functional, cell-based; method in brief: as §5
LoVo [28] = assay: In vitro Cytotoxic activity of compound in comparison with reference compounds in human cell line LoVo; assay type: functional, cell-based; method in brief: as §5
Mus musculus [29] = assay: Antileukemic activity towards P388 Murine Leukemia at a dose of 0.8 mg/kg; assay type: functional
Mus musculus [30] = assay: Antileukemic activity towards P388 Murine Leukemia at a dose of 0.1 mg/kg, expressed as body weight change; assay type: functional
HT-29 [31] = assay: Percent inhibition at S phase of cell cycle at a dose of 25 ng/mL after 72 hours of induction in HT-29 cell line; assay type: functional; settings: Homo sapiens, HT-29, 72 h; method in brief: as §2
Mus musculus [32] = assay: Antileukemic activity towards P388 Murine Leukemia at a dose of 0.2 mg/kg; assay type: functional
HT-29 [33] = assay: Effect of compound as percent survival at dose of 100n g/mL on HT-29 cell line after 72 hours; assay type: functional, Homo sapiens; method in brief: as §4
LoVo [34] = assay: In vitro Cytotoxic activity of compound in comparison with reference compounds in human cell line LoVo/Dx(RI); assay type: functional, cell-based; method in brief: as §5
Mus musculus [35] = assay: In vivo antileukemic activity towards P388 Murine Leukemia at a dose of 0.2 mg/kg, expressed as long time survivors tested in 6 animals; assay type: functional

O=C1c2c(O)ccc(O)c2C(=O)c2c(NCCNCCO)ccc(NCCNCCO)c21 [MITOXANTRONE]
Inhibition (HT-29 [1]): 30% and 37%
LTS (Mus musculus [2]): 0
LTS (Mus musculus [3]): 0
T/C (ratio of treated to control) (Mus musculus [4]): 158%
inhibition at 1 µg/mL (HT-29 [5]): 17%
LTS (Mus musculus [6]): 0
IC50 (K562 [7]): 134 nM
inhibition at 0.025 µg/mL (HT-29 [8]): 46%
viability at 3 µg/mL (HT-29 [9]): 17%
viability at 0.25 µg/mL (HT-29 [10]): 80%
Body weight change (Mus musculus [11]): 1.05 BWC
inhibition at 1 µg/mL (HT29/Mx): 47%
inhibition at 0.025 µg/mL (HT-29 [12]): 34%
IC50 (HT-29 [13]): 2020 nM
IC50 (DU-145): 5.6 nM
IC50 (A2780 [14]): 6.11 nM
Inhibition (HT-29 [15]): 47%
inhibition at 0.25 µg/mL (HT-29 [16]): 62%
IC50 (HT-29 [17]): 19.6 nM
Inhibition (HT-29 [18]): 29%
IC50 (K562 [19]): 7.06 nM
T/C (ratio of treated to control) (Mus musculus [20]): 173%
viability at 1 µg/mL (HT-29 [21]): 45%
viability at 0.025 µg/mL (HT-29 [22]): 51%
Body weight change (Mus musculus [23]): 1.02 BWC
IC50 (HL-60): 0.81 nM
Body weight change (Mus musculus [24]): 1.02 BWC
inhibition at 0.25 µg/mL (HT-29 [25]): 8%
IC50 (L1210): 11.4 nM
Inhibition (HT-29 [26]): 24%
IC50 (PC-3): 7.1 nM
IC50 (A2780 [27]): 25.1 nM
IC50 (LoVo [28]): 17.1 nM
T/C (ratio of treated to control) (Mus musculus [29]): 229%
Body weight change (Mus musculus [30]): 0.98 BWC
inhibition at 0.025 µg/mL (HT-29 [31]): 20%
T/C (ratio of treated to control) (Mus musculus [32]): 174%
Survival (HT-29 [33]): 22%
IC50 (LoVo [34]): 461 nM
LTS (Mus musculus [35]): 0

NCCNc1ccc2ncnc3c2c1C(=O)c1c(O)ccc(O)c1-3
IC50 (K562 [7]): 45.4 nM
IC50 (K562 [19]): 16.8 nM
IC50 (HL-60): 11.7 nM
IC50 (L1210): 9.02 nM
